{"data": "Experimental data gathered from unrelated publications", "note": "Compare with care: the assays were run in different laboratories."}
{"SMILES": "Cc1ccc2[nH]nc(-c3nnc(Nc4ccc(C(F)(F)F)cc4)s3)c2c1", "tested on": "Serratia marcescens", "assay": "microbial growth", "test system": "ATCC8100", "measurement": "MIC", "value": "62.8 µg/mL"}
{"SMILES": "Cc1ccc(N=Nc2c(N)nn3c(-c4ccc(Cl)cc4Cl)cc(-c4ccc(OCc5ccccc5)cc4)nc23)cc1", "tested on": "Enterobacter cloacae", "assay": "microbial killing", "test system": "ATCC23355", "measurement": "MBC", "value": "62.5 µg/mL"}
{"SMILES": "COc1ccc(NC(=O)Nc2ccc(-c3cn(Cc4cccc(Cl)c4)nn3)cc2)cc1", "tested on": "NCI-H1299", "assay": "cell growth or viability, CCK-8", "setting": "50 µM, 72 h", "measurement": "viability", "value": "93.7%"}
{"SMILES": "CN(C)CCNC(=O)c1ccc(-c2nc3ccc4[nH]ncc4c3c3c2CCCCC3)cc1", "tested on": "22Rv1", "assay": "cell growth or viability", "setting": "72 h", "measurement": "GI50", "value": "4.12 µM"}
{"SMILES": "COc1ccc(NC(=O)Nc2cccc(-c3cn(Cc4ccc(C)cc4)nn3)c2)cc1", "tested on": "NCI-H1299", "assay": "cell growth or viability, CCK-8", "setting": "50 µM, 72 h", "measurement": "viability", "value": "156%"}
{"SMILES": "Nc1nn2c(-c3ccc(Cl)cc3Cl)cc(-c3ccc(OCc4ccccc4)cc3)nc2c1N=Nc1ccc(F)cc1", "tested on": "Enterobacter cloacae", "assay": "microbial killing", "test system": "ATCC23355", "measurement": "MBC", "value": "62.5 µg/mL"}
{"SMILES": "O=C(Nc1ccc(-c2cn(Cc3ccc(Br)cc3)nn2)cc1)Nc1ccccc1Br", "tested on": "NCI-H1299", "assay": "cell growth or viability, CCK-8", "setting": "50 µM, 72 h", "measurement": "viability", "value": "115%"}
{"SMILES": "CC(C)(C)c1cc(NC(=O)Nc2ccc(-c3cn4c(n3)sc3cc(OCCN5CCOCC5)ccc34)cc2)no1", "tested on": "22Rv1", "assay": "cell growth or viability", "setting": "72 h", "measurement": "GI50", "value": "> 10 µM"}
{"SMILES": "O=C(Nc1ccc(Cl)cc1)Nc1cccc(-c2cn(Cc3ccc(Cl)cc3)nn2)c1", "tested on": "NCI-H1299", "assay": "cell growth or viability, CCK-8", "setting": "50 µM, 72 h", "measurement": "viability", "value": "76.3%"}
{"SMILES": "Cc1ccc(N=Nc2c(N)nn3c(-c4ccco4)cc(-c4ccc(OCc5ccccc5)cc4)nc23)cc1", "tested on": "Enterobacter cloacae", "assay": "microbial killing", "test system": "ATCC23355", "measurement": "MBC", "value": "125 µg/mL"}
{"SMILES": "Cc1ccc2[nH]nc(-c3nnc(Nc4ccc(Br)cc4)s3)c2c1", "tested on": "Serratia marcescens", "assay": "microbial growth", "test system": "ATCC8100", "measurement": "MIC", "value": "257 µg/mL"}
{"SMILES": "O=C(Nc1ccc(Cl)cc1)Nc1ccc(-c2cn(Cc3ccc(Cl)cc3)nn2)cc1", "tested on": "NCI-H1299", "assay": "cell growth or viability, CCK-8", "setting": "50 µM, 72 h", "measurement": "viability", "value": "88.1%"}
{"SMILES": "Cc1ccc2[nH]nc(-c3nnc(Nc4ccc(O)cc4)s3)c2c1", "tested on": "Serratia marcescens", "assay": "microbial growth", "test system": "ATCC8100", "measurement": "MIC", "value": "62.8 µg/mL"}
{"SMILES": "CN(C)CCNC(=O)c1ccc(-c2nc3ccc4[nH]ncc4c3c3c2CCCC3)c(F)c1", "tested on": "22Rv1", "assay": "cell growth or viability", "setting": "72 h", "measurement": "GI50", "value": "1.28 µM"}
{"SMILES": "O=C(NCc1cn(Cc2ccc(Cl)cc2)nn1)Nc1ccccc1Br", "tested on": "NCI-H1299", "assay": "cell growth or viability, CCK-8", "setting": "50 µM, 72 h", "measurement": "viability", "value": "90.7%"}
{"SMILES": "COc1ccc(NC(=O)NCc2cn(Cc3ccc(Br)cc3)nn2)cc1", "tested on": "NCI-H1299", "assay": "cell growth or viability, CCK-8", "setting": "50 µM, 72 h", "measurement": "viability", "value": "91.9%"}
{"SMILES": "O=C(Nc1cccc(-c2cn(Cc3ccc(Cl)cc3)nn2)c1)Nc1ccccc1Br", "tested on": "NCI-H1299", "assay": "cell growth or viability, CCK-8", "setting": "50 µM, 72 h", "measurement": "viability", "value": "130%"}
{"SMILES": "COc1ccc(N=Nc2c(N)nn3c(-c4ccc(C)cc4)cc(-c4ccc(OCc5ccccc5)cc4)nc23)cc1", "tested on": "Enterobacter cloacae", "assay": "microbial killing", "test system": "ATCC23355", "measurement": "MBC", "value": "125 µg/mL"}
{"SMILES": "COc1ccc(NC(=O)Nc2ccc(-c3cn(Cc4ccc(C)cc4)nn3)cc2)cc1", "tested on": "NCI-H1299", "assay": "cell growth or viability, CCK-8", "setting": "50 µM, 72 h", "measurement": "viability", "value": "104%"}
